Consider 6 molecules from paper PMC2635573 (Molecular pharmacology, 2008).

The IC50 is the point on the concentration scale where inhibition reaches its midpoint.

Read-outs that look alike come from different tables or passages of the source. Non-standard residues stand in square brackets, D forms with d. Residues, ends and D or L forms follow the SMILES beside them. *: point of attachment. X1 = COC1=CC(=O)N(C(=O)[C@@H](O*)C(C)C)[C@H]1Cc1ccccc1; NMe2Val = CC(C)[C@@H](C(=O)*)N(C)C; NMeV = CN[C@H](C(=O)O)C(C)C; Cbz = O=C(OCc1ccccc1)*; NHtBu = CC(C)(C)N*

For one data set, the system named is CCRF-CEM leukemia cells. The data set can be described thus: cells. The format is cell-based, human. Conditions: for -fold difference in IC50 (+ BCPP versus − BCPP) / IC50: 24 h; for IC50: read-out: IC50 − BCPP.
Data set [1] concerns the target purified bovine brain tubulin (Bos taurus, UniProt P81947+Q6B856). The data set can be described thus: Inhibition of tubulin assembly. The format is biochemical.
The test system of a further data set is P-glycoprotein. Conditions: ref Aherne et al., 1996; cited from earlier work.
For data set [2], the system named is Burkitt lymphoma CA46 cells. Description: Inhibition of growth of CA46 cells. Type of data set: cell-based, human. Summed up:
(§1)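 Suspension lines were grown in RPMI 1640 with 5% fetal bovine serum (10% for CA46) at 37°C in humidified 5% CO₂. Test compound was added in DMSO (0.1% final) at varying concentrations. Growth was measured as cell number with a particle counter, and the IC₅₀ was derived from it.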

Data set [3] relates to MOLT-4 cells. Description: Inhibition of cell growth, MOLT-4 cells. Type of data set: cell-based, human. The conditions noted are these: mean ± S.D. The method, boiled down:
as §1

In another data set the test system is NCI/ADR-RES. Conditions: multidrug resistant, P-glycoprotein expressing.
Data set [4] deals with SR cells. The data set can be described thus: [^3H]Tasidotin uptake and metabolism, SR cells. The format is in vitro ADME, human. Conditions: 0.1 μM [^3H]tasidotin, 16 h. The method, boiled down:
(§2)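 Log-phase cells at ~10⁶ cells/ml were given 0.1 μM [³H]test compound for 16 h (CA46 also 5 min). Cells were centrifuged, washed twice in PBS pH 7.2 and sonicated in water. Extracts were boiled 5 min, clarified, and precipitated with 3 volumes of ethanol. Radiolabel and protein were measured in supernatants and pellets. Supernatants in 0.1% TFA were run on C18 HPLC (10–60% acetonitrile, 10 min, 40°C) with in-line radioactivity detection and peak areas. Pellet label was taken as protein-incorporated proline.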

In data set [5] the test system is SR, CCRF-CEM, and HL-60 (TB).
Data set [6] has as its system K-562 cells. The data set can be described thus: [^3H]Tasidotin uptake and metabolism, K-562 cells. Type of data set: in vitro ADME, human. The conditions noted are these: 0.1 μM [^3H]tasidotin, 16 h. The method, boiled down:
as §2

The subject of data set [7] is RPMI-8226 cells. Description: [^3H]Tasidotin uptake and metabolism, RPMI-8226 cells. The format is in vitro ADME, human. The conditions noted are these: 0.1 μM [^3H]tasidotin, 16 h. The method, boiled down:
as §2

The subject of data set [8] is SR, CCRF-CEM, and HL-60 (TB). This is another data set of the same source.
The subject of data set [9] is CA46, K-562, MOLT-4, and RPMI-8226. The conditions noted are these: less sensitive cell lines, 0.1 μM [^3H]tasidotin, 16 h.
In data set [10] the test system is CCRF-CEM cells. Description: [^3H]Tasidotin uptake and metabolism, CCRF-CEM cells. The format is in vitro ADME, human. The conditions noted are these: 0.1 μM [^3H]tasidotin, 16 h. Summed up: as §2
The subject of data set [11] is HL-60 (TB) cells.
The subject of data set [12] is CA46 Burkitt lymphoma cells. Description: [^3H]Tasidotin uptake and metabolism, CA46 cells. Type of data set: in vitro ADME, human. The conditions noted are these: 0.1 μM [^3H]tasidotin.
The subject of data set [13] is HL-60 (TB) cells. This is another data set of the same source.
Data set [14] has as its system SR cells. The data set can be described thus: Inhibition of cell growth, SR cells. Conditions: mean ± S.D. Type of data set: cell-based, human. Summed up:
as §1

Data set [15] deals with CCRF-CEM cells. The data set can be described thus: Inhibition of cell growth, CCRF-CEM cells. The format is cell-based, human. The conditions noted are these: mean ± S.D. Summed up: as §1
Data set [16] relates to CA46, K-562, MOLT-4, and RPMI-8226.
Data set [17] concerns RPMI-8226 cells. The data set can be described thus: Inhibition of cell growth, RPMI-8226 cells. Type of data set: cell-based, human. The conditions noted are these: mean ± S.D. The method, boiled down: as §1
Data set [18] concerns K-562 cells. The data set can be described thus: Inhibition of cell growth, K-562 cells. The conditions noted are these: mean ± S.D. Type of data set: cell-based, human. Summed up:
as §1

For data set [19], the system named is MOLT-4 cells. The data set can be described thus: [^3H]Tasidotin uptake and metabolism, MOLT-4 cells. Conditions: 0.1 μM [^3H]tasidotin, 16 h. The format is in vitro ADME, human. Summed up: as §2
[20] abbreviates: read-out: IC50 Growth of CA46 Cells, 48-h incubation at 37°C, increase in cell number.
Setting [21] is: 16 h, % of supernatant radiolabel.

Chain of purified bovine brain tubulin (P81947 whole entry): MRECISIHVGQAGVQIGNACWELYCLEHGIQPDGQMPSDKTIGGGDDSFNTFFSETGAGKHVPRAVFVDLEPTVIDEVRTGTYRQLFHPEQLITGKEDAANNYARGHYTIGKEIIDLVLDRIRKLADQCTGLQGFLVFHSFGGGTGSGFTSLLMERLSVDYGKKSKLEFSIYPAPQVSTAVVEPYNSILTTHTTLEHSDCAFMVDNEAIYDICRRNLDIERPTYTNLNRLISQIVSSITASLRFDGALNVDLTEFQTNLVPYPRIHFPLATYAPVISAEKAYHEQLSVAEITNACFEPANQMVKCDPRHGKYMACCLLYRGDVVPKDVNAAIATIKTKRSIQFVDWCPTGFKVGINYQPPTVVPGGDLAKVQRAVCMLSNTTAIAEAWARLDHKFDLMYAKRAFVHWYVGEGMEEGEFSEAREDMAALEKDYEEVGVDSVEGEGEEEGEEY
Chain of purified bovine brain tubulin (Q6B856 whole entry): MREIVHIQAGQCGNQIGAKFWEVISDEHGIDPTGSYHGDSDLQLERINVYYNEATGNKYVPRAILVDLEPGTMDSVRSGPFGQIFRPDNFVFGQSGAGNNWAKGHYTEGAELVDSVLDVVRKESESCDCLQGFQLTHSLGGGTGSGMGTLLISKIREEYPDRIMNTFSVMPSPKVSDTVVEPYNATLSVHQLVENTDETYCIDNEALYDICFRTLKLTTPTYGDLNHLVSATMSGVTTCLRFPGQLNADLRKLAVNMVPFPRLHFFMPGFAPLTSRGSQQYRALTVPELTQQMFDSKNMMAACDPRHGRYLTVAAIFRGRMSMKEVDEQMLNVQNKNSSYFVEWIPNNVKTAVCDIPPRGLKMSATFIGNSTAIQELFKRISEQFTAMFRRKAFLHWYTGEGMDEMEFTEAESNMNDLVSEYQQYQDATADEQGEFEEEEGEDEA

For `COc1ccc(/C=C\c2cc(OC)c(OC)c(OC)c2)cc1O` [Combretastatin A-4], in the data set on CCRF-CEM leukemia cells (CCRF-CEM cells, 12.5 μM BCPP), the “Effect of BCPP on the inhibition of CCRF-CEM cell growth by the drug” value is “no effect” and the “-fold difference in IC50 (+ BCPP versus − BCPP)” value (“-fold difference in IC50” for short) is given as 0.8 -fold. In addition, in the data set on CCRF-CEM leukemia cells (Homo sapiens, CCRF-CEM), the IC50 worked out at 2.3 ± 0.3 nM.
In the case of `COC1=CC(=O)N(C(=O)[C@@H](OC(=O)[C@@H]2CCCN2C(=O)[C@@H]2CCCN2C(=O)[C@H](C(C)C)N(C)C(=O)[C@@H](NC(=O)[C@H](C(C)C)N(C)C)C(C)C)C(C)C)[C@H]1Cc1ccccc1` [Dolastatin 15, reference compound] (NMe2Val-V[NMeV]PP-X1), the IC50 in [1] was found to be 5600 ± 900 nM; in data set [2] (setting [20]), 3 nM. The P-glycoprotein substrate entry with P-glycoprotein is on record as “P-glycoprotein substrate”.
Consider `CN(Cc1cnc2nc(N)nc(N)c2n1)c1ccc(C(=O)N[C@@H](CCC(=O)O)C(=O)O)cc1` [Methotrexate], for which, in the data set on CCRF-CEM leukemia cells (CCRF-CEM cells, 12.5 μM BCPP), the “Effect of BCPP on the inhibition of CCRF-CEM cell growth by the drug” value is listed as “no effect” and the “-fold difference in IC50” value was 1.1 -fold. In the data set with CCRF-CEM leukemia cells (Homo sapiens, CCRF-CEM), the IC50 is 7.3 ± 0.8 nM.
Turning to `CC[C@H](C)[C@@H]([C@@H](CC(=O)N1CCC[C@H]1[C@H](OC)[C@@H](C)C(=O)N[C@@H](Cc1ccccc1)c1nccs1)OC)N(C)C(=O)[C@@H](NC(=O)[C@H](C(C)C)N(C)C)C(C)C` [Dolastatin 10, reference compound], the IC50 in data set [1] was 800 ± 100 nM; in [2] (setting [20]), 0.03 nM.
Consider `O=C[C@@H]1CCCN1C(=O)[C@@H]1CCCN1C(=O)OCc1ccccc1` [BCPP, N-benzyloxycarbonylprolylprolinal] (Cbz-Pro-Pro-aldehyde), for which, in the data set with CCRF-CEM leukemia cells (CCRF-CEM cells, 12.5 μM BCPP), the “Effect of BCPP itself on the growth of the cells” value is “negligible effects”.
For `CC(C)[C@H](NC(=O)[C@H](C(C)C)N(C)C)C(=O)N(C)[C@H](C(=O)N1CCC[C@H]1C(=O)N1CCC[C@H]1C(=O)NC(C)(C)C)C(C)C` [Tasidotin] (NMe2Val-V[NMeV]PP-NHtBu), the half-inhibitory concentration (IC50) with MOLT-4 cells [3] is 230 ± 30 nM; in the data set on NCI/ADR-RES, over 1000 nM; in [1], 10000 ± 400 nM; in the data set with MDA-MB-435 line it was 4 nM; in data set [8], 20 to 36 nM; with CCRF-CEM leukemia cells (CCRF-CEM cells, without BCPP, cell number), 40 ± 10 nM. In addition, the concentration for half-maximal inhibition (IC50) in the data set with HL-60 (TB) cells [11] was 36 ± 6 nM; with SR cells [14] it was 20 ± 1 nM; in the data set with CCRF-CEM cells [15] it was 30 ± 7 nM; in data set [16] it was 100 to 300 nM; with RPMI-8226 cells [17], 300 ± 20 nM; in data set [2] (CA46 cells (Table 2), mean ± S.D.), 100 ± 5 nM. The IC50 in data set [2] (setting [20]) is 100 ± 5 nM; in the data set on K-562 cells [18] it was 230 ± 30 nM; in the data set with HS 578-T line it was 200 nM. Besides, the “Free Proline in Supernatant” value came out at 5.0 fmol / μg cell protein in the data set on SR cells [4]; 49% in the data set on SR cells [4] (% of supernatant radiolabel); 4.2 fmol / μg cell protein in the data set with K-562 cells [6]; 64% in the data set on K-562 cells [6] (% of supernatant radiolabel); 1.6 fmol / μg cell protein with RPMI-8226 cells [7]; 61% in the data set with RPMI-8226 cells [7] (% of supernatant radiolabel). Besides, the “Free Proline in Supernatant” value with CCRF-CEM cells [10] came out at 11.5 fmol / μg cell protein; in the data set on CCRF-CEM cells [10] (% of supernatant radiolabel), 48%; in data set [12] (16 h) it was 2.8 fmol / μg cell protein; in data set [12] (setting [21]), 58%; in the data set with MOLT-4 cells [19] it was 3.5 fmol / μg cell protein; in the data set on MOLT-4 cells [19] (% of supernatant radiolabel), 59%. In addition, the “Proline from Pellets” value in the data set on SR cells [4] came out at 9.8 fmol / μg cell protein; in the data set with K-562 cells [6] it was 9.0 fmol / μg cell protein; with RPMI-8226 cells [7], 5.8 fmol / μg cell protein; in [12] (16 h), 7.1 fmol / μg cell protein; in the data set with HL-60 (TB) cells [13] it was 12.4 fmol / μg cell protein; in the data set on MOLT-4 cells [19], 7.0 fmol / μg cell protein. In addition, the “Total Proline in Supernatant (All Forms)” value in the data set with SR cells [4] came out at 51 ± 9%; in the data set on K-562 cells [6] it was 42 ± 9%; in the data set with RPMI-8226 cells [7], 31 ± 5%; in the data set with CCRF-CEM cells [10], 52 ± 4%; in data set [12] (16 h), 41 ± 1%; in the data set on HL-60 (TB) cells [13] it was 54 ± 10%. Further, the “Total Proline in Supernatant (All Forms)” value in the data set on MOLT-4 cells [19] was 46 ± 7%. Moreover, the “Total Tasidotin-Derived Proline (Total Tasidotin Uptake)” value in the data set with SR cells [4] was 20 ± 5 fmol / μg cell protein; in the data set with K-562 cells [6], 15.5 ± 2 fmol / μg cell protein; with RPMI-8226 cells [7], 8.4 ± 3 fmol / μg cell protein; in the data set on CCRF-CEM cells [10], 24 ± 9 fmol / μg cell protein; in data set [12] (16 h), 12 ± 0.6 fmol / μg cell protein; in the data set on HL-60 (TB) cells [13], 27 ± 3 fmol / μg cell protein. In addition, in the data set on MOLT-4 cells [19], the “Total Tasidotin-Derived Proline (Total Tasidotin Uptake)” value came to 13 ± 3 fmol / μg cell protein. The “Proline in P5 in Supernatant” value with SR cells [4] (% of supernatant radiolabel) is given as 51 ± 7%; with K-562 cells [6] (% of supernatant radiolabel), 36 ± 6%; in the data set with RPMI-8226 cells [7] (% of supernatant radiolabel), 39 ± 5%; with CCRF-CEM cells [10] (% of supernatant radiolabel), 62 ± 10%; in data set [12] (setting [21]), 42 ± 10%; in the data set on MOLT-4 cells [19] (% of supernatant radiolabel), 41 ± 9%. Further, in [5], the “Intracellular P5” value is on record as 5.2-7.7 fmol/μg cell protein. Moreover, the “Share of total uptake as P5, average” value in data set [5] was found to be 29%; in data set [9], 16%. For the same molecule, the “Share of total uptake as proline, average” value is listed as 71% in data set [5] and 84% in data set [9]. Also, the “Fold less active as inhibitor of tubulin assembly than dolastatin 10” value in data set [1] (ratio of tubulin assembly IC50 values) is “more than 12 -fold”. Besides, the “Total uptake, average” value in data set [9] was 12 fmol/μg of cell protein. Also, in the data set on CCRF-CEM leukemia cells (CCRF-CEM cells, 12.5 μM BCPP), the “-fold difference in IC50” value was 30 -fold. Also, the “Soluble intracellular radiolabel remaining as tasidotin” value in data set [12] (5 min) is “Approximately 48%”. For the same molecule, the “Soluble intracellular radiolabel with the mobility of P5” value in [12] (5 min) is “approximately 17%”. Moreover, the “Soluble radiolabel that had undergone further metabolism (unbound proline peak)” value in data set [12] (5 min) was “approximately 35%”. In addition, the “Radiolabel in the unbound proline peak” value in [12] (96 h) is given as “approximately 38%”. Further, the “Radiolabel remaining as tasidotin” value in data set [12] (96 h) is “approximately 6%”. Further, the “Total radiolabel with the mobility of P5” value in data set [12] (96 h) is “approximately 56%”.
